EBI2 block: EBI2 (human) antagonism; P32249; EBI2 beta-arrestin recruitment, luminescence, 7a,25-OHC stimulated; inhibition, % at 5 µM; actives 0.81% (n = 360,000); AID 651636; in the data active = inhibition above about 38%;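 also: enzyme fragment complementation signal reports receptor beta-arrestin coupling in cells; 0% = agonist plus DMSO wells and 100% = wells without agonist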
Target sequence (P32249 whole entry, looked up, the tested form may be a part): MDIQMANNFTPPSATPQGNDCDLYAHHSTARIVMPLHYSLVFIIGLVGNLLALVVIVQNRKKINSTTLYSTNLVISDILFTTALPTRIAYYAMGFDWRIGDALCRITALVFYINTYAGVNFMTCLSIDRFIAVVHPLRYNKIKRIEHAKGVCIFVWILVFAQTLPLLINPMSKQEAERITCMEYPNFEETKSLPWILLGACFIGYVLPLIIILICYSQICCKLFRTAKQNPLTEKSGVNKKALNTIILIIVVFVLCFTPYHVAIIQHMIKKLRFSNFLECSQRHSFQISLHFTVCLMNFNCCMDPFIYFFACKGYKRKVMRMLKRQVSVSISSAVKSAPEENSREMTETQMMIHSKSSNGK
CXCR6 block: CXCR6 (human) receptor inhibition; CHO-K1 PathHunter CXCR6 beta-arrestin, luminescence; inhibition, % at 20 µM; actives 0.36% (n = 360,000); in the data active = inhibition above about 34%, passing the limit was not always enough;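 also: antagonist mode with CXCL16 agonist at 10 nM final; 0% = 10 nM CXCL16 with DMSO and 100% = unstimulated wells without agonist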
APJ agonist: APJ receptor agonism; P35414; CHO-K1 APJ PathHunter beta-arrestin, luminescence; 0% DMSO wells, 100% apelin; activation, % at 20 µM; actives 0.11% (n = 330,000); AID 2520;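 active = activation more than six SD over the plate average, tested at 20 µM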;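 also: 0% = DMSO alone and 100% = apelin-13 at 10 nM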
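Assay system – PathHunter CHO-K1 APJ (AGTRL-1) beta-arrestin reporter cells · Compound – one dose, 20 µM compound, 1% DMSO · Timing – compound 90 min 25 °C, reagent 1 h · Measured by – luminescence from split beta-galactosidase complementation, Galacton Star/Emerald II substrate · Measure – beta-arrestin recruitment to APJ as agonist activity, luminescent signal · Benchmarks – DMSO vs Apelin-13 10 nM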
CCR6 antagonist: CCR6 (human) receptor antagonism | inhibition, % at 20 µM | P51684 | CHO-K1 CCR6 PathHunter beta-arrestin, luminescence, CCL20-stimulated | actives 0.49% (n = 340,000);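 active = compounds whose inhibition of the agonist-driven luminescence signal at 20 µM reaches about 50%, limit read from the data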;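 also: cells stimulated with CCL20 at 14 nM final; plate controls were DMSO with CCL20 for no effect and DMSO without agonist for full effect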
APJ antagonist: antagonists of human APJ apelin receptor; CHO-K1 APJ beta-arrestin complementation, luminescence; inhibition, % at 20 µM; actives 0.32% (n = 330,000); AID 2521;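 active = inhibition above about 40% at 20 µM, limit read from the data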;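 also: cells challenged with 10 nM apelin-13 agonist together with compound; plate controls were apelin-13 plus DMSO wells for no effect and DMSO wells lacking apelin-13 for full effect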
EBI2 antag conf: EBI2 (human) antagonism, single concentration confirmation. shares compounds with EBI2 block. EBI2 beta-arrestin luminescence, 7a,25-OHC antagonism. inhibition, % at 5 µM. actives 29% (n = 2,400). AID 651997;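 active = inhibition of at least 50%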
EBI2 ag: EBI2 agonism counter-screen | shares compounds with EBI2 block | EBI2-expressing cells, agonist mode, luminescence, 60 min; 0% vehicle, 100% 7α,25-dihydroxycholesterol control | activation, % at 5 µM | 2,400 tested, under 10 active | AID 652000;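 active = activation of at least 50%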
bGal counter: counter-screen for EBI2 antagonists: E. coli beta-galactosidase inhibition; shares compounds with EBI2 block; actives 1% (n = 2,400); AID 652176; purified beta-galactosidase, luminescent Galacton Star, 15 min; inhibition, % at 5 µM;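 active = replicate-average signal at least 3 plate SD below neutral wells, shown as high inhibition, flagging enzyme-inhibiting false positives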;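 also: 0% = DMSO wells with enzyme and 100% = wells lacking enzyme; higher means stronger loss of beta-gal luminescence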
* hit, by the source's call. Most compounds without a hit are left out; they make up all but 1.5% or so of the library.

Screening O=C(c1ccc(NC(=S)NCc2ccc(Cl)cc2)cc1)N1CCCCC1 returned EBI2 block -6, CXCR6 block 2, APJ agonist 0, CCR6 antagonist -2 and APJ antagonist -8.
`Cc1cc(C)c(S(=O)(=O)N2CCN(C(=O)C3COc4ccccc4O3)CC2)c(C)c1` (stereo unspecified) gave EBI2 block 88*, CXCR6 block 15, APJ agonist -2, CCR6 antagonist 15, APJ antagonist 15, EBI2 antag conf 71*, EBI2 ag 6 and bGal counter 2.
Screening COc1ccc(-n2c(Cc3cccn3C)nnc2SCC(=O)Nc2ccc(C)c(Cl)c2)cc1 returned EBI2 block 47*, CXCR6 block -11, APJ agonist -4, CCR6 antagonist 20, APJ antagonist 1, EBI2 antag conf 23, EBI2 ag -1 and bGal counter 11.
COc1ccc(/C=C/C(=O)Nc2ccc(-n3nncc3-c3ccccc3)cc2)cc1OC was read as EBI2 block 61*, CXCR6 block -5, APJ agonist 4, CCR6 antagonist 29, APJ antagonist 3, EBI2 antag conf 21, EBI2 ag -1 and bGal counter -9.
For O=C(/C=C/c1ccccc1)N1CCN(c2ccccn2)CC1 the results were EBI2 block 88*, CXCR6 block 7, APJ agonist -3, CCR6 antagonist 13, APJ antagonist 9, EBI2 antag conf 74*, EBI2 ag 1 and bGal counter 2.
Screening CCN1C(=O)/C(=C/c2nc3ccccc3c(=O)n2-c2ccccc2)c2ccccc21 returned EBI2 block 45*, CXCR6 block 12, APJ agonist -4, CCR6 antagonist -9, APJ antagonist 9, EBI2 antag conf 51*, EBI2 ag 2 and bGal counter -1.
`Cc1ccc(C2CC(c3ccccc3)=NN2C(=O)CSc2nnc(-c3ccc(Cl)cc3)o2)o1` (stereo unspecified) gave EBI2 block 42*, CXCR6 block 11, APJ agonist 0, CCR6 antagonist 4, APJ antagonist 5, EBI2 antag conf 2, EBI2 ag -1 and bGal counter -6.
Screening Cc1cccc(NC(=O)CCC(=O)N/N=C/c2cc([N+](=O)[O-])ccc2O)c1 returned EBI2 block 4, CXCR6 block 24, APJ agonist -3, CCR6 antagonist 24 and APJ antagonist 24.
Screening O=C(O)c1cc(-c2ccccc2)n[nH]1 returned EBI2 block -13, CXCR6 block -5, APJ agonist -4, CCR6 antagonist 7 and APJ antagonist -2.
Screening NS(=O)(=O)c1ccc(N/N=C/c2ccc(O)cc2O)c([N+](=O)[O-])c1 returned EBI2 block 43*, CXCR6 block 24, APJ agonist 1, CCR6 antagonist 46, APJ antagonist -2, EBI2 antag conf 18, EBI2 ag -2 and bGal counter 2.
`CCOC1=C2CN(S(=O)(=O)c3ccc(C)cc3)[C@@H](c3cccs3)C[C@H]2[C@H]2C(=O)N(c3ccccc3)C(=O)[C@H]2C1` gave EBI2 block 0 and CXCR6 block 1.
O=C(COc1ccc(Br)cc1)N1CCN(c2ncccn2)CC1 was read as EBI2 block 94*, CXCR6 block -8, APJ agonist -4, CCR6 antagonist -4, APJ antagonist -6, EBI2 antag conf 79*, EBI2 ag 0 and bGal counter 1.
Screening O=C(CCc1ccccc1)N1CCN(C(=O)CCc2ccccc2)CC1 returned EBI2 block 55*, CXCR6 block 0, CCR6 antagonist 9, EBI2 antag conf 25, EBI2 ag -1 and bGal counter -8.
`CCOC(=O)C1CCN(C(=O)COc2ccc(Br)cc2)CC1` gave EBI2 block 75*, CXCR6 block -6, APJ agonist -2, CCR6 antagonist 7, APJ antagonist -7, EBI2 antag conf 67*, EBI2 ag 0 and bGal counter -12.
Screening CCc1ccc(OCCNC(=O)c2ccc(S(=O)(=O)N(C)C)cc2)cc1 returned EBI2 block 64*, CXCR6 block -6, APJ agonist -4, CCR6 antagonist -1, APJ antagonist 1, EBI2 antag conf 41, EBI2 ag -1 and bGal counter -9.
`COc1ccccc1N1CCN(Cc2cc(=O)c(OCC(=O)NC3CCCC3)co2)CC1` gave EBI2 block -5, CXCR6 block 8, APJ agonist -2, CCR6 antagonist -3 and APJ antagonist -4.
For OCCCNc1cc(-c2ccccc2)nc2cc(-c3ccc(F)cc3)nn12 the results were EBI2 block 55*, CXCR6 block -4, APJ agonist 3, CCR6 antagonist -14, APJ antagonist -10, EBI2 antag conf 49, EBI2 ag -1 and bGal counter -6.
Screening COc1ccc(C(=O)NNC(=O)CSc2nnc(C(C)C)n2C)cc1 returned EBI2 block 1, CXCR6 block 2, APJ agonist -2, CCR6 antagonist -6 and APJ antagonist -4.
Screening COc1ccc(N(CC(=O)NCCSc2ccccc2)S(=O)(=O)c2ccccc2)cc1OC returned EBI2 block 48*, CXCR6 block -15, APJ agonist 1, CCR6 antagonist 16, APJ antagonist -5, EBI2 antag conf 27, EBI2 ag 1 and bGal counter 0.
Screening CC(=O)c1ccc(OCC(=O)N2CCN(S(=O)(=O)c3ccc(Br)s3)CC2)cc1 returned EBI2 block 69*, CXCR6 block -2, APJ agonist -6, CCR6 antagonist 6, APJ antagonist -10, EBI2 antag conf 39, EBI2 ag 0 and bGal counter 12.
Screening Cc1nn(Cc2ccc(F)cc2)c(C)c1NC(=O)c1cnn2c1NC(c1ccccc1)CC2C(F)(F)F (stereo unspecified) returned EBI2 block 0, CXCR6 block -14, APJ agonist -1, CCR6 antagonist -9 and APJ antagonist -15.
CC(=O)N/C(=C\c1ccccc1)C(=O)OCC(=O)N(C)C1CCS(=O)(=O)C1 (stereo unspecified) was read as EBI2 block -1, CXCR6 block 1, APJ agonist -2, CCR6 antagonist 0 and APJ antagonist 9.
Screening O=[N+]([O-])c1cc(-c2cnc3ccccc3n2)ccc1Oc1ccc(Br)cc1 returned EBI2 block 46*, CXCR6 block 4, APJ agonist 2, CCR6 antagonist 13, APJ antagonist -11, EBI2 antag conf 42, EBI2 ag 0 and bGal counter 3.
`CCCCNC(=O)CCn1nc(-c2ccc(C)cc2)c2ccccc2c1=O` gave EBI2 block -1, CXCR6 block 4, APJ agonist -4, CCR6 antagonist 22 and APJ antagonist -8.
